An excerpt weighted towards active compounds, which were near 3.1% of everything screened.
HSF1 inhib – HSF1 inhibition. activity change, negative = inhibition, % at 7.5 µM (by protocol). NIH3T3-HGL HSE-luciferase, MG132-induced, luminescence 8 h; active compounds read low. actives 0.77% (n = 300,000);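 active = more than half of replicate wells show activity change below -50%, luminescence cut by over half; inconclusive = some wells, but at most half, below -50%; inactive = no replicate well below -50%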;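 note: luciferase reports HSF-1 transcriptional activity via heat shock element; 0% = median of DMSO wells and -100% = zero luminescence signal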
HKDC1 inhibitor – blocks human hexokinase HKDC1 activity. AID 493160. Q2TB90. inhibition, % at 20 µM. recombinant HKDC1, G6PDH/diaphorase resazurin coupled fluorescence. actives 0.16% (n = 340,000);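 active = inhibition above about 35% when tested at 20 µM, limit read from the data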;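 note: plate controls were DMSO wells with enzyme for no effect and DMSO wells lacking enzyme for full effect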
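Test system: recombinant HKDC1 (HK5) hexokinase enzyme, produced in-house; Amount: enzyme 5 µg/mL final; Buffer or medium: Tris pH 8.0 buffer with MgCl2, Tween-20, BSA, BME; Reagent: glucose and ATP substrates; Doses: 20 µM test compound, 1% DMSO; Incubation: 90 min reaction incubation at room temperature, dark; Detection: resorufin fluorescence at 613 nm.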
Hsp70 activator – switches on Hsp70 transcription | actives 0.04% (n = 200,000) | AID 1203 | activation, % at 10 µM | HeLa Hsp70 promoter luciferase reporter, luminescence; scaled: vehicle 0, proteasome-inhibitor control 100%;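 active = activation above the mean across all tested compounds plus 3 SD, cutoff set per campaign, cut at about 5.5% in these data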;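 note: 100% = MG132 at 30 µM as the positive control and 0% = DMSO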
HSP90 inh – blocks HSP90-mediated luciferase refolding in reticulocyte lysate. Rabbit reticulocyte lysate, luciferase refolding luminescence, 3 h. AID 1789. inhibition, % at 5.6 µM. actives 0.91% (n = 290,000);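 active = inhibition above the screen-wide mean plus 3 SD, computed separately per campaign, cut at about 16% in these data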;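 note: 0% = DMSO wells and 100% = 60 µM geldanamycin wells; inhibitors lower the luminescence because luciferase stays unfolded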
Tb hexokinase – T. brucei hexokinase 1 inhibition; recombinant TbHK1, G6PDH-coupled NADH A340; inhibition, % at 10 µM; actives 0.11% (n = 220,000); AID 1430;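 active = inhibition of 50% or more in the single-dose primary screen; inactive = inhibition below 50%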
HSF1 activator – increases HSF-1 driven luciferase reporter signal | NIH3T3-HGL HSF-1 luciferase reporter, MG132, 8 h; 100% = twice DMSO control signal | activation, % at 9 µM | actives 1.7% (n = 300,000);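 active = mean replicate activation of at least 50% with a set share of replicates each reaching 50%; inconclusive = only one of those two conditions met; inactive = mean below 50% and too few replicates reaching it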;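 note: 0% = median of the neutral control wells and 100% = twice that signal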
HSP90 confirm – confirmation of HSP90 inhibitors | shares compounds with HSP90 inh | rabbit reticulocyte lysate, luciferase refolding luminescence, 3 h | inhibition, % at 5.9 µM | actives 64% (n = 2,300) | AID 1846; in the data active = inhibition above about 18%;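 note: 0% = vehicle wells and 100% = reference inhibitor wells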
luciferase ctr – firefly luciferase inhibition, HSP90 counter-screen | actives 48% (n = 2,300) | inhibition, % at 5.9 µM | shares compounds with HSP90 inh | purified native firefly luciferase, luminescence | AID 1847;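 active = inhibition above the mean inhibition of all tested sample wells plus 3 SD, cut at about 10% in these data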;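 note: 0% = DMSO with luciferase and 100% = wells lacking luciferase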
Target sequence (P08659 whole entry, looked up): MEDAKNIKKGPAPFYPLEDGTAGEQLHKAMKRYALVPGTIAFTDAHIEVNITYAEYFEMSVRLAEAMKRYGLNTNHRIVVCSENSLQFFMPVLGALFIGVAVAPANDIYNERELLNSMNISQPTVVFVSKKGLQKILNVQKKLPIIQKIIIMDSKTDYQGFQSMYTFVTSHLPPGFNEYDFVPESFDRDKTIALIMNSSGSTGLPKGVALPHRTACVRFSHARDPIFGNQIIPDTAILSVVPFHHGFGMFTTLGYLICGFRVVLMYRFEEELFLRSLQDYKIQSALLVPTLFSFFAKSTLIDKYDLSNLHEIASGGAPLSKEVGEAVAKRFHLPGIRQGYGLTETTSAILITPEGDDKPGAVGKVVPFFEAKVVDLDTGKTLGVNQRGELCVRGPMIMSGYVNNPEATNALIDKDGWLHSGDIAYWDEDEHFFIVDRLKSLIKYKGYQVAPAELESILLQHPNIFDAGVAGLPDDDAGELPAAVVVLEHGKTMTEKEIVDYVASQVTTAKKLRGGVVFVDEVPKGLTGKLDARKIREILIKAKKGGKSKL
Starred values were filed as active, the others as inactive; ? = inconclusive; · = no result given.

SMILES	HSF1 inhib	HKDC1 inhibitor	Hsp70 activator	HSP90 inh	Tb hexokinase	HSF1 activator	HSP90 confirm	luciferase ctr
CCOC(=O)C1=C(C(=O)OCC)N(CC)CCC1=O	·	-2	·	·	·	·	·	·
COc1ccc(-c2oc3ccccc3c2C#Cc2cncn2C)cc1	·	0	·	·	·	·	·	·
Cn1ccc(C(=O)Nc2sc3c(c2C(N)=O)CCCCC3)n1	-10	0	·	19*	·	-7	38*	19*
COc1ccccc1-c1cc(C(=O)NC2CCCC2)no1	4	-5	·	-4	·	21	·	·
Cc1onc(-c2ccccc2)c1C(=O)Nc1ncc([N+](=O)[O-])s1	-6	-1	·	-4	·	2	·	·
CN(c1ccc(F)cc1)S(=O)(=O)c1ccc(Cl)c(C(=O)NC2(C)CCS(=O)(=O)C2)c1 (configuration not stated)	·	-3	·	·	·	·	·	·
Nc1c(C(=O)OCC2CCCO2)c2nc3ccccc3nc2n1C1CCCC1 (configuration not stated)	5	7	0	17*	-10	21	-2	-8
COCCn1c(C)c(C)c2c(NCCc3ccccc3)ncnc21	-73*	-2	·	60*	·	-76	63*	63*
CCCN=CC1=C(O)CC(c2ccccc2)CC1=O (configuration not stated)	3	-5	0	-2	4	5	·	·
O=C(O)c1ccc(N=NN2CCCCCC2)cc1	-5	-7	0	21*	21	-5	42*	12*
O=C(N/N=C/c1c(Cl)cccc1Cl)c1cccc(F)c1	18	10	0	0	-3	31	·	·
O=C1OC(c2ccccc2)(c2cc(Br)ccc2O)c2ccccc21 (configuration not stated)	·	0	·	·	·	·	·	·
CN(c1ccccc1)S(=O)(=O)c1cccc(NC(=O)C2=NN(c3ccccc3)C(=O)CC2)c1	·	1	·	·	·	·	·	·
CCN(CC(=O)Nc1ccc(NC(C)=O)cc1)C(=O)c1cc(-c2ccccc2Cl)nc2ccccc12	·	-3	·	·	·	·	·	·
O=c1cc(-c2ccccc2)[nH][nH]1	4	-7	1	40*	3	25	-9	-11
COc1ccc(N2CCC(CNS(=O)(=O)c3cccc(C(F)(F)F)c3)C2)cc1 (configuration not stated)	6	-3	0	59*	6	3	2	-1
CSc1nc(-c2ccc(C)cc2)nc(C(Cl)Cl)n1	28	-2	0	-4	-5	37	·	·
CCN1CCSc2ccc(C(=O)NCc3cc(Br)ccc3OC)cc21	0	-4	·	-2	·	-24	·	·
Cc1ccc(S(=O)(=O)CCN2CCC(O)(c3ccccc3)CC2)cc1	3	-4	·	-1	·	38	·	·
Cc1ccc2c(c1)Cc1nc3ccccc3nc1-2	7	3	0	27*	-13	21	71*	63*
Cc1ccc(C(=O)O/N=C(\N)c2ccccn2)cc1C	-74*	1	·	61*	·	-78	71*	84*
CC(C)(C)c1ccc(-c2cc(-c3ccccc3O)[nH]n2)cc1	-72*	16	·	52*	·	-75	60*	59*
N#Cc1ccccc1S(=O)(=O)N1CCC(C(=O)NCc2ccccc2CN2CCCC2)CC1	·	3	·	·	·	·	·	·
NNC(=O)c1cccc(COc2ccc3c(c2)CCC3)c1	?	0	-1	36*	5	-58	66*	56*
CCCc1nc(SCC(=O)Nc2nc3c(s2)CCCC3)c2ccccc2n1	2	9	0	19*	-2	12	11	0
SMILES	HSF1 inhib	HKDC1 inhibitor	Hsp70 activator	HSP90 inh	Tb hexokinase	HSF1 activator	HSP90 confirm	luciferase ctr
Cc1ccc(C)c(OCC(O)CN2CCC(Cc3ccccc3)CC2)c1 (configuration not stated)	2	1	·	-1	·	8	·	·
CN(Cc1ccccc1)C(=O)c1ccc(NC(=O)C2=CSCCO2)cc1	0	-3	·	0	·	4	·	·
CCOc1ccc(-c2cc(C(=O)N/N=C(\C)c3cccnc3)c3ccccc3n2)cc1	9	-2	·	28*	·	1	3	-23
CN1CCN(C(=O)c2cc(COc3ccccc3)on2)[C@@H](c2ccccc2)C1	30	-5	·	3	·	36	·	·
C=CCn1c(NS(=O)(=O)c2ccccc2)c(S(=O)(=O)c2ccc(C)cc2)c2nc3ccccc3nc21	-7	3	0	22*	-4	11	52*	-1
CC(=O)NC1=C(Nc2ccc(N(C)C)cc2)C(=O)c2ccccc2C1=O	12	16	·	21*	·	33	8	-8
Cc1ccc(S(=O)(=O)NCC(=O)OCc2nnc(-c3ccccc3)o2)cc1	4	-6	·	-1	·	-3	·	·
O=C(Nc1ccccc1)C1=C[C@@H](C2CCCCC2)C[C@@H](OCCCCO)O1	-41	-3	0	26*	-2	-43	35*	28*
CC1Cc2cc(/C(O)=C3/C(=O)C(=O)N(CCCn4ccnc4)C3c3ccncc3)ccc2O1 (configuration not stated)	-10	-9	0	-2	-22	-18	·	·
O=C(CCNC(=O)c1ccc([N+](=O)[O-])cc1)Nc1ccc(F)cc1F	3	-2	·	1	·	1	·	·
O=[N+]([O-])c1ccc(N=Nc2ncc[nH]2)cc1	-66*	23	·	55*	·	-66	57*	-18
CC(C)c1ccc(/C=N/Nc2ccc(C(=O)O)cc2)cc1	-90*	16	-1	61*	19	-91	90*	85*
CCc1ccc(C(=O)NNC(=O)c2cccc(N3C(=O)CCC3=O)c2)cc1	-6	-5	·	·	·	-10	·	·
CCOc1ccc(OCCC(=O)N(CCOC)c2c(N)n(Cc3ccccc3)c(=O)[nH]c2=O)cc1	·	-4	·	·	·	·	·	·
COc1ccc(OC)c(NC(=O)c2[nH]c(C)c(C(C)=O)c2C)c1	9	-1	0	27*	-1	-2	-2	-4
CCOC(=O)c1c(NC(=O)Cn2cnc([N+](=O)[O-])n2)sc2c1CCCC2	3	-1	0	-6	-10	10	·	·
Cc1cc(C(=O)CN2C(=O)c3ccccc3S2(=O)=O)c(C)n1CC1CCCO1 (configuration not stated)	?	1	-1	24*	-2	-56	28*	-14
N/C(=N\NC(=O)Nc1ccc(Cl)cc1)c1ccccn1	4	1	·	24*	-11	-11	-4	-16
CC(C(=O)O)c1ccc(N2Cc3ccccc3C2=O)cc1 (configuration not stated)	8	-2	0	27*	-1	23	36*	32*
O=[N+]([O-])/C(=C\Nc1ccccc1)S(=O)(=O)c1ccccc1	-3	-9	0	18*	2	-9	3	-3
CCc1ccc(NC(=O)CCCN2C(=O)C3CC=CCC3C2=O)cc1 (configuration not stated)	24	1	·	1	·	29	·	·
O=C(O)CCn1c(SCCOc2ccccc2)nc2ccccc21	-4	-4	·	0	·	-16	·	·
